Laboratory results published in ChEMBL document CHEMBL4613215, “Structure-Activity Relationships for a Series of (Bis(4-fluorophenyl)methyl)sulfinyl Alkyl Alicyclic Amines at the Dopamine Transporter: Functionalizing the Terminal Nitrogen Affects Affinity, Selectivity, and Metabolic Stability” (J Med Chem, 2020).

What was measured:
[1] = molecular target: Sigma non-opioid intracellular receptor 1 (Cavia porcellus, UniProt Q60492); assay: Displacement of [3H]-(+)-pentazocine from Sigma1 receptor in guinea pig cortex membranes incubated for 120 mins by microbeta scintillation counting method; format: cell membranes
Chain of Sigma non-opioid intracellular receptor 1 (Q60492 whole entry): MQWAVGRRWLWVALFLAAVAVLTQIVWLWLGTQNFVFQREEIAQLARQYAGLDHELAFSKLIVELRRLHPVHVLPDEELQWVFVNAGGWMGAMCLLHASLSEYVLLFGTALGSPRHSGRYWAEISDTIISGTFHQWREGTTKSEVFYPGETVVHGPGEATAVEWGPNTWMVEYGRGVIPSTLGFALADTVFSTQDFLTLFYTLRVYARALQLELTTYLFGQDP

[2] = molecular target: Voltage-gated inwardly rectifying potassium channel KCNH2 (Homo sapiens, UniProt Q12809); assay: Inhibition of human ERG
Chain of Voltage-gated inwardly rectifying potassium channel KCNH2 (Q12809 whole entry): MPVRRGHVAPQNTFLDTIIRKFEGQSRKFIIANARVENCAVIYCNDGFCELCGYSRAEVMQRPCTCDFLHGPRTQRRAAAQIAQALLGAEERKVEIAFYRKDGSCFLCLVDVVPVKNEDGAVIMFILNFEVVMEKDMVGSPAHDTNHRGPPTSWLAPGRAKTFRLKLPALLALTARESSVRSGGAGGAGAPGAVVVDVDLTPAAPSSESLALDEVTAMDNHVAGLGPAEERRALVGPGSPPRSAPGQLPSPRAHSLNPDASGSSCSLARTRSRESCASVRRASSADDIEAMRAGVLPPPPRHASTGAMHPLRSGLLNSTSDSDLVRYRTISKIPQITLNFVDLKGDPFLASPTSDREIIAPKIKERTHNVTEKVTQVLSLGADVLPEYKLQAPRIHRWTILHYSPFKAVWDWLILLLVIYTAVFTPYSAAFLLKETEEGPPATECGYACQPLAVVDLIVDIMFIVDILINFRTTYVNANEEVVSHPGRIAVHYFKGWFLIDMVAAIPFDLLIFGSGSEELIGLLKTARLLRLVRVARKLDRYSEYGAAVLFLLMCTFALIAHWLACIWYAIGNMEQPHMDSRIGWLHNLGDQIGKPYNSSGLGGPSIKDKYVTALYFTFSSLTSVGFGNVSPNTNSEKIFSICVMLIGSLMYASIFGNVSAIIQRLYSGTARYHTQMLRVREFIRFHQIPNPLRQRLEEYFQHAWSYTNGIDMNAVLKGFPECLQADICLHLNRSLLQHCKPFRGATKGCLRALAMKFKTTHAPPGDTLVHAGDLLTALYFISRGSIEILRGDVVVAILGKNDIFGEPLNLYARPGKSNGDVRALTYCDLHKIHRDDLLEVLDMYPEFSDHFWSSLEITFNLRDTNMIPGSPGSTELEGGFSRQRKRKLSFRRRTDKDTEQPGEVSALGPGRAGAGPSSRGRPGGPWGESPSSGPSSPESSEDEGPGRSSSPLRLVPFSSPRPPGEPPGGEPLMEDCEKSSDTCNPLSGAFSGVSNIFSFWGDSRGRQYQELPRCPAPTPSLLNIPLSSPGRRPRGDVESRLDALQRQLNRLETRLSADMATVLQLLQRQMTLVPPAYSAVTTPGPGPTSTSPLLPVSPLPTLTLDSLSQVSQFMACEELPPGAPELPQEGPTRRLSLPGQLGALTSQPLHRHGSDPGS

[3] = Displacement of [3H]WIN35428 from DAT Y156F mutant (unknown origin) transiently expressed in COS7 cells incubated for > 90 mins by beta scintillation counting method; format: cell-based, Homo sapiens; settings: cos-7
[4] = Stability in mouse liver microsomes assessed as parent compound remaining at 10 uM after 60 mins in presence of NADPH by LC-MS/MS analysis; format: ADME, Microsome; settings: read-out: Stability
[5] = organism: Rattus norvegicus; assay: Selectivity ratio of Ki for displacement of [3H]citalopram from in SERT Sprague-Dawley rat midbrain membranes to Ki for displacement of [3H]WIN 35428 from DAT in Sprague-Dawley rat striatum membranes
[6] = molecular target: T1, Sodium-dependent dopamine transporter (Homo sapiens, UniProt Q01959); assay: Displacement of [3H]WIN35428 from DAT (unknown origin) transiently expressed in COS7 cells incubated for > 90 mins by beta scintillation counting method; format: cell-based, COS-7
T1 sequence (Q01959 whole entry): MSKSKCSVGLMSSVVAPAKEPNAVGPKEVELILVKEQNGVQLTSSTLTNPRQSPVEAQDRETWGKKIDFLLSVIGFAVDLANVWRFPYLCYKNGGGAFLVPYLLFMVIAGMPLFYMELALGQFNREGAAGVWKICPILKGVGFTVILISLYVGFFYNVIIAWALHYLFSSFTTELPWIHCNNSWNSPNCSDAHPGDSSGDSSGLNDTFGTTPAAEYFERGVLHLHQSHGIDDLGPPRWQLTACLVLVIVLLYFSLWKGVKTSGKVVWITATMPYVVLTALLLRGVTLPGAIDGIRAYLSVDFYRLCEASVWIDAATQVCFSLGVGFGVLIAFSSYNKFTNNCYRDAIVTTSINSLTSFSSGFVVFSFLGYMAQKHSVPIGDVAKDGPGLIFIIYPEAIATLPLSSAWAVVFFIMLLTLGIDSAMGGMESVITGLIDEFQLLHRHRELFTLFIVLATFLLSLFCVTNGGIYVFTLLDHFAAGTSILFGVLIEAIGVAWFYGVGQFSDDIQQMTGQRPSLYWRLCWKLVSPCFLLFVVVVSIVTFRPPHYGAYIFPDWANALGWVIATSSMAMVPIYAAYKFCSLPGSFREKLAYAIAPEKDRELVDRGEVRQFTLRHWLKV

[7] = organism: Homo sapiens; assay: Selectivity ratio of Ki for displacement of [3H]WIN35428 from DAT Y156F mutant (unknown origin) transiently expressed in COS7 cells to Ki for displacement of [3H]WIN35428 from DAT (unknown origin) transiently expressed in COS7 cells; format: cell-based
[8] = molecular target: T1, Sodium-dependent dopamine transporter; assay: Inhibition of human DAT transiently expressed in COS7 cells assessed as reduction in [3H]-DA uptake measured after 5 mins by beta-scintillation counting method; format: cell-based, COS-7
[9] = molecular target: Sodium-dependent dopamine transporter (Rattus norvegicus, UniProt P23977); assay: Displacement of [3H]WIN35428 from DAT in Sprague-Dawley rat striatum membranes incubated for 120 mins by microbeta scintillation counting method; format: cell membranes, Membrane
Chain of Sodium-dependent dopamine transporter (Rattus norvegicus, UniProt P23977) (P23977 whole entry): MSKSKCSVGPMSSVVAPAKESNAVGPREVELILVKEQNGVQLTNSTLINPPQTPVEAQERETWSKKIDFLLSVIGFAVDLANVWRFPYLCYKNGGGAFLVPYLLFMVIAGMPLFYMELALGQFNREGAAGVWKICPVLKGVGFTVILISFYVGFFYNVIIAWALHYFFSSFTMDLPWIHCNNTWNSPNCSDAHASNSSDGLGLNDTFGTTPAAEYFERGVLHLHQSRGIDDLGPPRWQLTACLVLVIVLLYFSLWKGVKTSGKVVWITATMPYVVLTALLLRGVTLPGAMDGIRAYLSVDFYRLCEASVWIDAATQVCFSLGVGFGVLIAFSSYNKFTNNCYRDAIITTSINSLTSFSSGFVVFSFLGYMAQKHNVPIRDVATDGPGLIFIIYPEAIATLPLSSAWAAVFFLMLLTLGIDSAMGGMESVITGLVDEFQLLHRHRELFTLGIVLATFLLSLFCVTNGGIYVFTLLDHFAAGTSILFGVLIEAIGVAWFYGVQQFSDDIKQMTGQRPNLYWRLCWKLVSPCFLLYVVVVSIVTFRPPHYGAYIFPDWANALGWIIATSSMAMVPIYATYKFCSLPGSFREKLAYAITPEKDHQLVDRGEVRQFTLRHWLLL

[10] = Stability in mouse liver microsomes at 10 uM after 60 mins in presence of NADPH by LC-MS/MS analysis; format: ADME, Microsome; settings: 1 h
[11] = molecular target: Sodium-dependent serotonin transporter (Rattus norvegicus, UniProt P31652); assay: Displacement of [3H]citalopram from SERT in Sprague-Dawley rat midbrain membranes incubated for 60 mins by microbeta scintillation counting method; format: cell membranes, Membrane
Chain of Sodium-dependent serotonin transporter (P31652 whole entry): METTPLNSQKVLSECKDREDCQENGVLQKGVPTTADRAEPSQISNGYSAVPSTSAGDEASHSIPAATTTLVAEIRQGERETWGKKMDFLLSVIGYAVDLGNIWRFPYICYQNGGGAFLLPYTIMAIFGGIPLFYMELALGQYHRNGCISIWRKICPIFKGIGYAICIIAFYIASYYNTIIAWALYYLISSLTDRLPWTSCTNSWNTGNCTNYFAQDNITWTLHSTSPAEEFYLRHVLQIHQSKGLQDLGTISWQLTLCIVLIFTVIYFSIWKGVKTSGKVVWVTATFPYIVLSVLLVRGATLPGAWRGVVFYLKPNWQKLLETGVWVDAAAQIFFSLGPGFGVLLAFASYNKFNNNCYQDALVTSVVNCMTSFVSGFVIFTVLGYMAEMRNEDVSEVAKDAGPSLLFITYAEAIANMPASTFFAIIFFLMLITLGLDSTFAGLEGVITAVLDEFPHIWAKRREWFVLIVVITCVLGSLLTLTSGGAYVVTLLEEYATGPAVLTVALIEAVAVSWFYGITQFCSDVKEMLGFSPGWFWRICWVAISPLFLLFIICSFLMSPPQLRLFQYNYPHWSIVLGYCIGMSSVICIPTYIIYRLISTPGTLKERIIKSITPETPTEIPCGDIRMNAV

[12] = Half life in rat liver microsomes at 10 uM in presence of NADPH generating system by LC-MS/MS analysis; format: ADME, Microsome
[13] = Effect on locomotor activity in mouse assessed as increase in total ambulations at 3 to 30 mg/kg, ip measured during 30 mins of 2 hrs test by open field test; format: ADME, organism-based; settings: in vivo
How it was run: (§1)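 Mice acclimatized ~2 h, injected i.p. then placed immediately in open-field chambers with infrared beam arrays; beam breaks over 2 h converted to distance; maximum distance per 30 min reported; n=6 per group, each mouse used once; two-way ANOVA (Drug, Dose) with Tukey post-hoc versus vehicle.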

[14] = Effect on locomotor activity in mouse assessed as increase in total ambulations at 3 to 56 mg/kg, ip measured during 30 mins of 2 hrs test by open field test; format: ADME, organism-based; settings: in vivo; how it was run: as §1
[15] = Half life in mouse liver microsomes at 10 uM in presence of NADPH by LC-MS/MS analysis; format: ADME, Microsome
[16] = Selectivity ratio of IC50 for inhibition of human ERG to Ki for displacement of [3H]WIN 35428 from DAT in Sprague-Dawley rat striatum membranes

Row | Compound | Ki [1] | Ratio Ki [5] | Ki [9] | Stability [10] | Ki [11] | also measured
1 | CC(O)CN1[C@H](C)CN(CC[S+]([O-])C(c2ccc(F)cc2)c2ccc(F)cc2)C[C@@H]1C (some centres undefined) | 315 nM | 78 | – | – | – | IC50 [2]: 7300 nM; Ki [3]: 3030 nM; remaining at 1 h, 10 µM [4]: 30 to 44%; Ki [6]: 406 nM; Ratio Ki [7]: 7.5; Ki [8]: 552 nM
2 | COc1ccc(CC(O)CN2CCN(CC[S+]([O-])C(c3ccc(F)cc3)c3ccc(F)cc3)CC2)cc1 (centres undefined) | 31.8 nM | 4850 | 3.01 nM | Unstable | 14600 nM | –
3 | O[C@H](Cc1ccccc1)CN1CCN(CCSC(c2ccc(F)cc2)c2ccc(F)cc2)CC1 | 23.6 nM | 207 | 3.93 nM | Unstable | 813 nM | –
4 | C[C@@H](O)CN1CCN(CC[S+]([O-])C(c2ccc(F)cc2)c2ccc(F)cc2)CC1 (some centres undefined) | 902 nM | – | 782 nM | Stable | 81500 nM | –
5 | CC(O)CN1CCN(CCSC(c2ccc(F)cc2)c2ccc(F)cc2)CC1 (centres undefined) | – | – | – | – | – | half-life at 10 µM [12]: 0.233 h
6 | [O-][S+](CCN1CCN(C[C@@H](O)Cc2ccccc2)CC1)C(c1ccc(F)cc1)c1ccc(F)cc1 (some centres undefined) | 27.4 nM | 15900 | 1.34 nM | Unstable | 21300 nM | –
7 | OC(Cc1ccc(F)cc1)CN1CCN(CCSC(c2ccc(F)cc2)c2ccc(F)cc2)CC1 (centres undefined) | 29.4 nM | 796 | 1.72 nM | Unstable | 1370 nM | –
8 | [O-][S+](CCCN1CCN(CCCc2ccccc2)CC1)C(c1ccc(F)cc1)c1ccc(F)cc1 (centres undefined) | 39.4 nM | 27 | 40.3 nM | Unstable | 1100 nM | –
9 | CC(O)CN1CCC2(CCN(CC[S+]([O-])C(c3ccc(F)cc3)c3ccc(F)cc3)CC2)C1 (centres undefined) | 65.1 nM | 1.4 | – | – | – | –
10 | COc1ccc(CC(O)CN2CCN(CCSC(c3ccc(F)cc3)c3ccc(F)cc3)CC2)cc1 (centres undefined) | 9.65 nM | 743 | 1.91 nM | – | 1420 nM | –
11 | C[C@H](O)CN1CCN(CC[S+]([O-])C(c2ccc(F)cc2)c2ccc(F)cc2)CC1 (some centres undefined) | 284 nM | – | 536 nM | Stable | 200000 nM | –
12 | C[C@@H](O)CN1CCN(CCSC(c2ccc(F)cc2)c2ccc(F)cc2)CC1 | 3.03 nM | 40 | 73.2 nM | – | 2840 nM | –
13 | COC(=O)[C@H]1[C@@H](OC(=O)c2ccccc2)C[C@@H]2CC[C@H]1N2C [COCAINE] | – | – | – | – | – | Activity [13]: Toxic
14 | CC(O)CN1CCN(CC[S+]([O-])C(c2ccc(F)cc2)c2ccc(F)cc2)CC1 (centres undefined) | – | – | – | – | – | half-life at 10 µM [12]: 2.1 h; Activity [14]: Non-Toxic; half-life at 10 µM [15]: 2.1 h
15 | OC(CN1CCC2(CCN(CCSC(c3ccc(F)cc3)c3ccc(F)cc3)CC2)C1)c1ccccc1 (centres undefined) | 45.5 nM | 1 | 127 nM | – | – | Ki [3]: 239 nM; remaining at 1 h, 10 µM [4]: 30 to 44%; Ki [6]: 104 nM; Ratio Ki [7]: 2.3; Ki [8]: 268 nM; Selectivity ratio [16]: 13
16 | CCC(=O)N1CCN(CCSC(c2ccc(F)cc2)c2ccc(F)cc2)CC1 | 33.2 nM | 0.5 | 5080 nM | – | 2490 nM | –
